Calls of active or inactive are those of the source. The rule behind the calls is not given here.
Experiments:
[1] = Inhibition of Aspergillus nidulans FcyB expressed in germinating conidiospores of UapA, UapC, AzgA, FurD, FurA, FcyB, CntA transporter deficient Aspergillus nidulans assessed as suppression of [2,8 3H]-adenine uptake after 1 min by scintillation counting method
Outline: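 In germinating conidiospores of a Δ7 strain expressing only FcyB (uapA promoter), 0.5 μM ³H-adenine uptake was measured over 1 min against varying analogue concentrations. Ki was derived from IC50 by Cheng–Prusoff, Ki = IC50/(1+[S]/Km), with [S] as the fixed radiolabelled substrate concentration. Values are averages of at least three independent experiments with three replicates per concentration point.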

[2] = test system: Aspergillus nidulans; experiment: Inhibition of Aspergillus nidulans FcyB expressed in germinating conidiospores of UapA, UapC, AzgA, FurD, FurA, FcyB, CntA transporter deficient Aspergillus nidulans assessed as suppression of [2,8 3H]-hypoxanthine uptake at 0.5 mM after 1 min by scintillation counting method
Outline: (§1)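 Competition uptake in germinating conidiospores of a Δ7 strain carrying single-copy fcyB driven by the uapA promoter, selected by pabA1 complementation. 0.5 μM ³H-substrate (adenine for line 1, hypoxanthine for line 3) was added together with a 1000-fold excess (500 μM) of analogue. Uptake was stopped after 1 min by freezing, immediate centrifugation and washing. Three experiments, each in triplicate.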

[3] = test system: Aspergillus nidulans; experiment: Inhibition of Aspergillus nidulans FcyB expressed in germinating conidiospores of UapA, UapC, AzgA, FurD, FurA, FcyB, CntA transporter deficient Aspergillus nidulans assessed as [2,8 3H]-adenine uptake at 0.5 mM after 1 min by scintillation counting method relative to control; parameters: scale not given: the % may be the effect or the level left; outline: as §1

Structure (SMILES): c1ccc(CNc2nccc3c2ncn3C2CCCC2)cc1
- Ki [1]: 21 µM
- inhibition [2]: Active
- Activity [3]: < 10%

Structure (SMILES): CN1CCN(c2nccc3c2ncn3C2CCCC2)CC1
- Ki [1]: 38 µM
- inhibition [2]: Active
- Activity [3]: < 10%

Structure (SMILES): CC(C)n1cnc2c(NCc3ccccc3)nccc21
- Ki [1]: 5 µM
- inhibition [2]: Active
- Activity [3]: < 10%

Structure (SMILES): Nc1nccc2c1ncn2C1CCCC1
- Ki [1]: 18 µM
- inhibition [2]: Active
- Activity [3]: < 10%

Structure (SMILES): CC(C)n1cnc2c(NCCN(C)C)nccc21
- Ki [1]: 72 µM
- inhibition [2]: Active
- Activity [3]: < 10%

Structure (SMILES): CN(C)CCNc1nccc2c1ncn2C1CCCC1
- Ki [1]: 95 µM
- inhibition [2]: Active
- Activity [3]: < 10%
